# Test results reported in ChEMBL document CHEMBL5108057, “Development of MAO-A and 5-HT2AR Dual Inhibitors with Improved Antidepressant Activity” (J Med Chem, 2022).
# Calls of active or inactive are those of the source. No cut-off for these calls is given here.
# Columns and labels:
# [1] = biological target: T1, Amine oxidase [flavin-containing] B (Homo sapiens, UniProt P27338); experiment: Inhibition of MAO-B (unknown origin) using p-tyramine as substrate preincubated for 15 mins followed by substrate addition and measured after 15 mins by Amplex red fluorescence based microplate reader assay
# T1 sequence (P27338 whole entry): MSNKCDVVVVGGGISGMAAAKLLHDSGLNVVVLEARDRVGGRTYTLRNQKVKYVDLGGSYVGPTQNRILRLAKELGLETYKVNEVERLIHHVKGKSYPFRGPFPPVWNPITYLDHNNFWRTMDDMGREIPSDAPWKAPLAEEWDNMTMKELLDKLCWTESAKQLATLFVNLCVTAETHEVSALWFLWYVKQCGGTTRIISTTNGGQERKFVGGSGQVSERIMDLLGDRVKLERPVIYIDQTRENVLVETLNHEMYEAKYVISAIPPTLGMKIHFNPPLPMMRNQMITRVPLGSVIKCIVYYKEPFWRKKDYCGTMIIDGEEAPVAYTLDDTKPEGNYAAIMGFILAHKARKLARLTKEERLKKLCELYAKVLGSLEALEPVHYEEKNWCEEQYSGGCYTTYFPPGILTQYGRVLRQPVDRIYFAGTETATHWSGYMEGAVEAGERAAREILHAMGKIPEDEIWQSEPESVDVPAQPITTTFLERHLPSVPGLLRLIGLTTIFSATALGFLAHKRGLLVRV
# [2] = Cytotoxicity against human SH-SY5Y cells assessed as reduction in cell growth measured after 48 hrs by MTT assay; assay type: toxicity, cell-based
# Procedure, shortened: (§1)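 MTT assay: PC12, SH-SY5Y or L02 cells at 5.0 × 10^3 per well were grown for 24 h, treated with compound dilutions from 10 mM DMSO stocks, and cultured 48 h. MTT was then added for 4 h at 37 °C, formazan dissolved in DMSO, and absorbance read at 570 nm. Viability is relative to blank control; IC50 from three repeats. Media contained 10% FBS.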
# [3] = Cytotoxicity against human L02 cells assessed as reduction in cell growth measured after 48 hrs by MTT assay; assay type: toxicity, cell-based; procedure, shortened: as §1
# [4] = species on record: Homo sapiens; experiment: Selectivity index, ratio of IC50 for inhibition of MAO-B (unknown origin) to IC50 for inhibition of MAO-A (unknown origin)
# Procedure, shortened: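 Amplex Red coupled assay. Test sample was preincubated with MAO-A or MAO-B at 37 °C for 15 min. p-Tyramine substrate working solution was added, with HRP converting the H2O2 formed to resorufin, for a further 15 min at 37 °C. Fluorescence read at Ex 545/Em 590 nm. […] SI = MAO-B IC50 / MAO-A IC50.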
# [5] = Inhibition of 5-HT2AR mRNA expression in zebra fish AB assessed as fold decrease in 2 delta delta CT level at 1 uM by RT-qPCR method relative to control; assay type: functional, Danio rerio
# Procedure, shortened: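 Total RNA from zebrafish was extracted with Trizol and reverse-transcribed with MMLV. SYBR Green qPCR: 95 °C 2 min; 40 cycles of 95, 60 and 72 °C, 30 s each; then 72 °C for 5 min. 5-HT2AR was normalized to GAPDH by the 2^−ΔΔCT method; mean ± SD, n = 3.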
# [6] = biological target: T2, Amine oxidase [flavin-containing] A (Homo sapiens, UniProt P21397); experiment: Inhibition of MAO-A (unknown origin) using p-tyramine as substrate preincubated for 15 mins followed by substrate addition and measured after 15 mins by Amplex red fluorescence based microplate reader assay
# T2 sequence (P21397 whole entry): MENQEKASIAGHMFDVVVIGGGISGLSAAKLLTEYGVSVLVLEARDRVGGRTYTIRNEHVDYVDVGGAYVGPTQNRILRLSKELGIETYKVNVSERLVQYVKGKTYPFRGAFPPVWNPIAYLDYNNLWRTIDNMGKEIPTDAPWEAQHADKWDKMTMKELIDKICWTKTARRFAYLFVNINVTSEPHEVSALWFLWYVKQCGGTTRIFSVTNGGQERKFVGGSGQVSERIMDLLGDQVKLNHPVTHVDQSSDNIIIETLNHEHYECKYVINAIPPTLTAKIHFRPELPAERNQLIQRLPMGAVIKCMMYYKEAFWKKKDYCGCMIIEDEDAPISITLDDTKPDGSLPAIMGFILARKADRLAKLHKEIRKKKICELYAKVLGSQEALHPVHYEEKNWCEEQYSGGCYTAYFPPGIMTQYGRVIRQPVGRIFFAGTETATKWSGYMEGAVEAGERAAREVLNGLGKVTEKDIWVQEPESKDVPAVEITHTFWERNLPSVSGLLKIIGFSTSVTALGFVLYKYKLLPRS
# [7] = Cytotoxicity against rat PC-12 cells assessed as reduction in cell growth measured after 48 hrs by MTT assay; assay type: toxicity, cell-based; procedure, shortened: as §1
# [8] = test system: Mus musculus; experiment: Antidepressant activity in reserpine-induced mouse assessed as downregulation of 5-HT2AR expression at 20 mg/kg pretreated with reserpine for 3 days followed by compound addition on day 4 to 10 by Western blot analysis; assay type: functional, organism-based; details: time 6.0 day
# Procedure, shortened: (§2)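 ICR mice given reserpine 1 mg/kg i.p. for 3 consecutive days, then treated daily on days 4–10 (saline 10 mL/kg as vehicle control). Whole-brain protein quantified by BCA, diluted to 3 mg/mL, 10 μL run on 4–20% SDS-PAGE, transferred, blocked, primary antibody 4 °C overnight, secondary 1 h room temperature. Relative 5-HT1AR and 5-HT2AR levels, mean ± SD, n = 3.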
# [9] = test system: Mus musculus; experiment: Antidepressant activity in reserpine-induced mouse assessed as increase in 5-HT1AR expression at 20 mg/kg pretreated with reserpine for 3 days followed by compound addition on day 4 to 10 by Western blot analysis; assay type: functional, organism-based; details: time 6.0 day; procedure, shortened: as §2
Structure (SMILES),IC50 [1] [µM],IC50 at 48 h [2] [µM],IC50 at 48 h [3] [µM],Ratio IC50 [4],fold change (FC) [5],IC50 [6] [µM],IC50 at 48 h [7] [µM],Activity [8],Activity [9]
O=C1c2ccccc2-c2nccc3cc(OCCCN4CCN(c5cccc(Cl)c5Cl)CC4)cc1c23,1.53,> 10,> 100,139,0.055,0.011,> 10,–,–
COc1ccccc1N1CCN(CCCOc2cc3c4c(nccc4c2)-c2ccccc2C3=O)CC1,3.26,> 10,> 100,60.4,0.2,0.054,> 10,–,–
O=C1c2ccccc2-c2nccc3cc(OCCCCN4CCN(c5ccccc5Cl)CC4)cc1c23,12.7,> 10,> 100,25.3,2.575,0.503,> 10,–,–
COc1ccccc1N1CCN(CCCCCOc2cc3c4c(nccc4c2)-c2ccccc2C3=O)CC1,1.38,> 10,> 100,98.6,0.142,0.014,> 10,–,–
O=C1c2ccccc2-c2nccc3cc(OCCCN4CCN(c5ccccc5)CC4)cc1c23,0.85,> 10,> 100,94.4,0.069,0.009,> 10,–,–
O=C1c2ccccc2-c2nccc3cc(OCCCCCN4CCN(c5cccc(Cl)c5Cl)CC4)cc1c23,0.89,> 10,> 100,148,0.049,0.006,> 10,–,–
CNCCC(Oc1ccc(C(F)(F)F)cc1)c1ccccc1 (centres undefined),–,–,–,–,–,–,–,Active,Active
O=C1c2ccccc2-c2nccc3cc(OCCCCN4CCN(c5cccc(Cl)c5Cl)CC4)cc1c23,2.16,> 10,> 100,30,0.578,0.072,> 10,–,–
O=C1c2ccccc2-c2nccc3cc(OCCCN4CCN(c5ccccc5Cl)CC4)cc1c23,15.1,> 10,> 100,41.9,1.886,0.361,> 10,–,–
O=C1c2ccccc2-c2nccc3cc(OCCCCCN4CCN(c5ccccc5Cl)CC4)cc1c23,4.19,> 10,> 100,48.7,1.804,0.086,> 10,–,–
COc1ccccc1N1CCN(CCCCOc2cc3c4c(nccc4c2)-c2ccccc2C3=O)CC1,4.28,> 10,> 100,47,0.685,0.091,> 10,–,–
O=C1c2ccccc2-c2nccc3cc(OCCCCN4CCN(c5ccccc5F)CC4)cc1c23,1.49,> 10,> 100,186,0.048,0.008,> 10,–,–
O=C1c2ccccc2-c2nccc3cc(OCCCCN4CCN(c5ccccc5)CC4)cc1c23,3.42,> 10,> 100,69.8,1.341,0.049,> 10,–,–
O=C1c2ccccc2-c2nccc3cc(OCCCCCN4CCN(c5ccccc5)CC4)cc1c23,1.46,> 10,> 100,162,0.06,0.009,> 10,–,–
O=C1c2ccccc2-c2nccc3cc(OCCCN4CCN(c5ccccc5F)CC4)cc1c23,1.01,> 10,> 100,202,0.038,0.005,> 10,–,–
O=C1c2ccccc2-c2nccc3cc(O)cc1c23,23.5,–,–,18.6,2.675,1.26,–,–,–
